Measurements of several laboratories.
Each line is one published result; the experiments were not run side by side.
Target: Mitogen-activated protein kinase kinase kinase 1 (MAP3K1, Homo sapiens, UniProt Q13233)

CN(CCCC(F)(F)F)c1nccc(-c2cnn3ncccc23)n1
remaining binding (binding; 1 µM): 75%

CS(=O)(=O)N1CCCC(NC(=O)[C@H](CCC2CCCCC2)NC(=O)c2ccc(CNc3ncnc4c3nnn4-c3ccccc3)cc2)C1 (stereo partly shown)
remaining binding (cell-free assay, competition with immobilised ligand; 0.1 µM): 81%

Cc1cnc(Nc2ccc(C(=O)N3CCC(N4CCCC4)CC3)cc2)nc1-c1cc2ccccc2s1
remaining binding (binding, competition with immobilised ligand; 1 µM): 70%

c1cnn2ncc(-c3ccnc(N4CCC45COC5)n3)c2c1
remaining binding (binding; 1 µM): 76%

CNC(=O)Nc1ccc2c(c1)[C@@]1(CC2)OC(=O)N(CC(=O)N(Cc2ccc(F)cc2)[C@@H](C)C(F)(F)F)C1=O
remaining binding (cell-free assay, competition with immobilised ligand; 1 µM): 95%

O=C(Nc1c[nH]nc1C(=O)NC1CCNCC1)c1cc(F)cc(F)c1
remaining binding (binding, competition with immobilised ligand; 1 µM): 84%

O=C(NCCCN1CCOCC1)c1ccc(Nc2ncc(Cl)c(-c3ccc(Cl)s3)n2)cc1
remaining binding (binding, competition with immobilised ligand; 1 µM): 100%

FC(F)(F)Oc1cccc(-c2cnc3ccc(-c4ccncc4)nn23)c1
remaining binding (cell-free assay, competition with immobilised ligand; 5 µM): 80%

CNC(=O)c1ccc(Nc2ncc(C(F)(F)F)c(NCc3nccnc3N(C)S(C)(=O)=O)n2)cc1
remaining binding (cell-free assay, competition with immobilised ligand; 0.1 µM): 100%

C=CC(=O)N1CCC(C(=O)NCC(=O)N2CCN(c3nc(-c4cnc(N)nc4C(F)F)nc(N4CCOCC4)n3)CC2)CC1
remaining binding (binding, competition with immobilised ligand; 1 µM): 93%

O=C(c1ccc(Nc2ncc(Cl)c(-c3cc4ccccc4s3)n2)cc1)N1CCC(N2CCCC2)CC1
remaining binding (binding, competition with immobilised ligand; 1 µM): 79%

Cc1cc(NC(=O)c2cccc(S(F)(F)(F)(F)F)c2)cc(-n2ccn3nc(-c4cccnc4)cc23)c1
remaining binding (cell-free assay, competition with immobilised ligand; 1 µM): 90%

COc1cnc(Nc2cccc(S(N)(=O)=O)c2)nc1N1CCN(c2ccccc2)CC1
remaining binding (binding, competition with immobilised ligand; 1 µM): 100%

Nc1ncc2c(n1)-c1c([nH]c3ccc(C#CC4CC4)cc13)CCCC2
remaining binding (binding, competition with immobilised ligand; 1 µM): 97%

CN(c1nccc(-c2cnn3ncccc23)n1)C1CC1
remaining binding (binding; 1 µM): 81%

COc1ccc2c(c1)O[C@@H](c1ccc(OC)c(OC)c1)C[C@H]2NC(=O)C1(c2ccc3c(c2)OC(F)(F)O3)CC1
remaining binding (cell-free assay, competition with immobilised ligand; 1 µM): 77%

COc1ccnn2ncc(-c3ccnc(N(C)C)n3)c12
remaining binding (binding; 1 µM): 100%

O=C(N1CCS(=O)(=O)CC1)N1C[C@H](c2ccc(OC(F)(F)F)cc2)C[C@H](c2nc(C3CC3)no2)C1
remaining binding (cell-free assay, competition with immobilised ligand; 1 µM): 100%

N[C@@H]1CCN(c2nccc(-c3cnn4ncccc34)n2)C1
remaining binding (binding; 1 µM): 97%

C[C@@H](c1ccc(-n2cnc3c(N)ncnc32)cc1)N1CCc2nn(C)c(Cc3ccccc3)c2C1=O
remaining binding (binding, competition with immobilised ligand; 0.1 µM): 60%

O=C1NC(c2ccccn2)Sc2ccccc21 (stereo not shown)
remaining binding (cell-free assay, competition with immobilised ligand; 1 µM): 55%

C[C@@H]1CCN(c2nccc(-c3cnn4ncccc34)n2)C1
remaining binding (binding; 1 µM): 85%
